# Measurements published in PMC10466730 (Cancer cell, 2023).
# Like-named read-outs stand apart in the source and are kept apart here.
# What was measured:
# CK1α = CK1α (Homo sapiens, UniProt P48729+Q96SW2); assay: Western blot of CK1α in MOLM-13 cells; assay type: cell-based; details: for CK1α degradation (Western blot): MOLM-13
# How it was run: (§1)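 MOLM-13 cells (1 × 10⁶) were treated 24 h with test compound diluted from DMSO stocks. Cells were pelleted, washed with PBS, lysed in Laemmli buffer by vortexing for 10 min, and boiled at 95 °C for 5 min. Lysates were resolved on 4–15% gradient SDS-PAGE, transferred to PVDF and immunoblotted with target-specific antibodies.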
# IKZF2 = IKZF2 (Homo sapiens, UniProt Q96SW2+Q9UKS7); assay: Western blot of IKZF2 in MOLM-13 cells; assay type: cell-based; details: MOLM-13, 24 h
# Sequence of IKZF2 (Q9UKS7 whole entry): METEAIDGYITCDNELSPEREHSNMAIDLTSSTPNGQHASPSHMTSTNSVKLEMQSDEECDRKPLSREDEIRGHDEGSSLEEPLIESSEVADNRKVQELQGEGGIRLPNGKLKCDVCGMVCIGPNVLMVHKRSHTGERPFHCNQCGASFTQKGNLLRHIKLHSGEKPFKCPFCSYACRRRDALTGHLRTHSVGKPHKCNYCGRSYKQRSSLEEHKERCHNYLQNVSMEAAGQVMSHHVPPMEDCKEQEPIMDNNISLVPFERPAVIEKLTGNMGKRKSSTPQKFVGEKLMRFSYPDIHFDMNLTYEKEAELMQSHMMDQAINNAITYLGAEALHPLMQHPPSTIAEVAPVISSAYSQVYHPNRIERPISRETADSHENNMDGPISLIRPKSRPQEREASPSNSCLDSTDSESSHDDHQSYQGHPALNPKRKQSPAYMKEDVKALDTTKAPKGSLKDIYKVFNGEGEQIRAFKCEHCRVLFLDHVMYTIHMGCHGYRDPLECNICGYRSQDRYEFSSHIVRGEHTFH
# Sequence of IKZF2 (Q96SW2 whole entry): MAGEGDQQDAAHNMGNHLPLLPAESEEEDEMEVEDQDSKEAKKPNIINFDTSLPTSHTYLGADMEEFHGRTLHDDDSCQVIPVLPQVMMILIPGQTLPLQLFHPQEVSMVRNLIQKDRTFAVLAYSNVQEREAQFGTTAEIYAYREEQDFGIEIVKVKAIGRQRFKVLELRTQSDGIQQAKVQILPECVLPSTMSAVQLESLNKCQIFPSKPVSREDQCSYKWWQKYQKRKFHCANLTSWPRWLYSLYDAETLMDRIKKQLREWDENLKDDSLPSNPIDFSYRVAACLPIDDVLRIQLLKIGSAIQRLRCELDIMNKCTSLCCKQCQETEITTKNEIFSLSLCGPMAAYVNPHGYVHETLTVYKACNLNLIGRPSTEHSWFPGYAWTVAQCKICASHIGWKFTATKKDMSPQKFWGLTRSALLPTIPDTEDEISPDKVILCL
# Sequence of IKZF2 (Q16531 whole entry partner): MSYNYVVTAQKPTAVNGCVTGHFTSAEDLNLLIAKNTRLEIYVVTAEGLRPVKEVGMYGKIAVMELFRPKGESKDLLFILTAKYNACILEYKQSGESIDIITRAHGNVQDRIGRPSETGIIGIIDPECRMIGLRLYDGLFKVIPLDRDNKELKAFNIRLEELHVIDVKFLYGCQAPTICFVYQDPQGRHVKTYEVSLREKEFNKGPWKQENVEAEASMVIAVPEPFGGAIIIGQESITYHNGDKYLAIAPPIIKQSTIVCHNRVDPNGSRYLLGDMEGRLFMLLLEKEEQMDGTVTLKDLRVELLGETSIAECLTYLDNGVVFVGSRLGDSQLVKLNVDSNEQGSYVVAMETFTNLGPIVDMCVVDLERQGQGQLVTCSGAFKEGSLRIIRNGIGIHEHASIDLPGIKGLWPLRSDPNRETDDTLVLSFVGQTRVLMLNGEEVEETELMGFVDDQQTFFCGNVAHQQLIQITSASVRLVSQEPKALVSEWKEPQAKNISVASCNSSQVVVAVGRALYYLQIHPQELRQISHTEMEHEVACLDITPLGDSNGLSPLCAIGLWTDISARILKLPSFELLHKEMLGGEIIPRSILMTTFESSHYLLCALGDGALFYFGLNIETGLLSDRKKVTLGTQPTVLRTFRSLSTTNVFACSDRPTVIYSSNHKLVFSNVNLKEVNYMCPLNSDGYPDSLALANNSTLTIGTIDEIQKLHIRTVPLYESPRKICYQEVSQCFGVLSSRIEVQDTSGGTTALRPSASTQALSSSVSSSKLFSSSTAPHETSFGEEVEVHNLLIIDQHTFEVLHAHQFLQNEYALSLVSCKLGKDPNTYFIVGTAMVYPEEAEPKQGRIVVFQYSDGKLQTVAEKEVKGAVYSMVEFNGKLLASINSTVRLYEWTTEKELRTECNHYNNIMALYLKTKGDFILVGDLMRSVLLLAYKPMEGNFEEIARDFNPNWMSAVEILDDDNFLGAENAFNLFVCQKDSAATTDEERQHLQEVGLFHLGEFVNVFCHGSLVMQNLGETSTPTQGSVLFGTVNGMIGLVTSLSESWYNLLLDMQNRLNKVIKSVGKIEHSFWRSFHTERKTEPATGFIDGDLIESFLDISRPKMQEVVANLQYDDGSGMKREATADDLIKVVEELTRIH
# How it was run: as §1
# MOLM-13 cells [1] = assay: Viability assay in MOLM-13 cells; assay type: cell-based, human; details: MOLM-13, 72 h; for cellular growth inhibition: unlike lenalidomide, Figure 1E; for IC50: Homo sapiens
# How it was run: (§2)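 Human AML cell lines were plated at 10,000 cells per well with increasing test compound up to 100 μM for 72 h at 37 °C, 5% CO₂. CellTiter-Glo was added 1:1 for 15 min at room temperature and luminescence was read; MTT was used as an alternative read-out. Percent viability was fitted by non-linear regression to give IC50. Three independent experiments, triplicates.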
# [2] = target: IKZF2(zinc finger 2)-GFP fusion protein (Homo sapiens, UniProt Q96SW2+Q9UKS7); assay: Flow cytometry degradation assay, HEK293T IKZF2; assay type: cell-based; details: HEK293T IKZF2(zinc finger 2)-GFP, 24 h
# AML PDX#2 = assay: Efficacy in NSG mice transplanted with AML PDX; assay type: in vivo, mouse
# IKZF1 = IKZF1 (Homo sapiens, UniProt Q13422); assay: Western blot of IKZF1 in MOLM-13 cells; assay type: cell-based; details: MOLM-13, 24 h
# How it was run: as §1
# IKZF3 = IKZF3 (Homo sapiens, UniProt Q9UKT9); assay: Western blot of IKZF3 in MOLM-13 cells; assay type: cell-based; details: MOLM-13, 24 h
# How it was run: as §1
# panel of AML cell lines = assay: Viability assay in a panel of AML cell lines; assay type: cell-based, human; details: AML cell lines with various oncogenic mutations, 72 h
# How it was run: as §2
# MLL-AF9 Crbn^I391V cells [3] = assay: Efficacy in BL6 mice transplanted with MLL-AF9 Crbn^I391V cells; assay type: in vivo
# IKZF4 = IKZF4 (Homo sapiens, UniProt Q9H2S9); assay: Western blot of IKZF4 in MOLM-13 cells; assay type: cell-based; details: MOLM-13, 24 h
# How it was run: as §1
# [4] = system: primary AML patient samples; assay: Colony assay of primary AML patient samples; assay type: cell-based, human; details: 10 nM, n = 8, compared to healthy adult bone marrow or cord blood cells
# How it was run: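 Primary AML patient cells, normal bone marrow or cord blood CD34+ HSPCs were plated at 5000 cells on methylcellulose with test compound. Colonies were counted after 7 days and normalized to control. Mean ± SEM of samples from more than three experiments.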
# MLL-AF9 Crbn^I391V cells [5] = assay: Flow cytometry for apoptosis and differentiation in MLL-AF9 Crbn^I391V cells; assay type: cell-based, mouse; details: 10 nM, 24 h post treatment, dependent on humanized CRBN
# CRBN = CRBN (Homo sapiens, UniProt Q96SW2); assay: HTR-FRET Cereblon binding assay
# Sequence of CRBN (Q96SW2 whole entry): as the sequence (Q96SW2 whole entry) above
# [6] = system: MLL-AF9 leukemic bone marrow Crbn^I391V cells; assay: Viability assay in MLL-AF9 leukemic bone marrow Crbn^I391V cells; assay type: cell-based; details: Mus musculus, MLL-AF9, 72 h, read-out: IC50 (proliferation)
# [7] = system: MOLM-13 and MOLM-14 cells; assay: Combination viability assay with other AML drugs; assay type: cell-based, human; details: 72 h
# How it was run: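 MOLM-13 cells were co-treated with test compound plus midostaurin or cytarabine for 72 h. Viability was read by CellTiter-Glo luminescence. A representative of three independent experiments is shown, mean ± SEM of triplicates.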
# IKZF1(zinc finger 2)-GFP = IKZF1(zinc finger 2)-GFP (Homo sapiens, UniProt Q13422); assay: Flow cytometry degradation assay, HEK293T IKZF1; assay type: cell-based; details: HEK293T IKZF1(zinc finger 2)-GFP
# MOLM-13 cells [8] = assay: Efficacy in NSG mice transplanted with MOLM-13 cells; assay type: in vivo; details: for survival: vs DMSO
# MOLM-13 cells [9] = assay: Quantitative global proteomics in MOLM-13 cells; assay type: cell-based, human; details: 50 nM, 2 h
# [10] = system: LSK cells from Crbn^I391V mice; assay: Colony assay of Crbn^I391V LSK cells; assay type: cell-based, mouse; details: 10 nM, M3434 methylcellulose
# How it was run: (§3)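 Murine cells were plated on MethoCult M3434 methylcellulose with test compound: 500 sorted LSK cells from Crbn^I391V mice, or 1000 bone marrow cells from MLL-AF9 Crbn^I391V leukemic mice. Colonies were counted after 5 days and normalized. Cells came from n=3 mice. Mean ± SEM of biological replicates from two experiments.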
# AML PDX cells = assay: Viability assay in AML PDX cells; assay type: cell-based, human; details: read-out: IC50 (viability); two AML PDX samples, 2 days, Figure 5D
# How it was run: (§4)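 AML PDX cells or normal human bone marrow cells were plated at 10,000 cells per well with increasing test compound concentrations and cultured for 2 days at 37 °C, 5% CO₂. Viability was read by CellTiter-Glo luminescence or MTT absorbance, normalized to percent viability, and fitted by non-linear regression.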
# [11] = system: MLL-AF9 Crbn^I391V leukemic cells; assay: Colony assay of MLL-AF9 Crbn^I391V leukemic cells; assay type: cell-based, mouse; details: 10 nM, M3434 methylcellulose
# How it was run: as §3
# MLL-AF9 Crbn^I391V cells [12] = assay: Pharmacodynamics in BL6 mice transplanted with MLL-AF9 Crbn^I391V cells; assay type: in vivo, mouse
# GSPT1 = GSPT1 (Homo sapiens, UniProt P15170+Q96SW2); assay: Western blot of endogenous GSPT1; assay type: cell-based; details: degradation at micromolar concentrations, Figure S2D
# GSPT1-GFP = GSPT1-GFP (Homo sapiens, UniProt P15170+Q96SW2); assay: Flow cytometry degradation assay, HEK293T GSPT1-GFP; assay type: cell-based
# CK1α-GFP fusion protein = CK1α-GFP fusion protein (Homo sapiens, UniProt P48729+Q96SW2); assay: Flow cytometry degradation assay, HEK293T CK1α-GFP; assay type: cell-based; details: 5 h
# [13] = system: normal bone marrow Crbn^I391V cells; assay: Viability assay in normal bone marrow Crbn^I391V cells; assay type: cell-based; details: Mus musculus, 72 h, read-out: IC50 (proliferation)
# [14] = system: healthy bone marrow cells; assay: Viability assay in healthy bone marrow cells; assay type: cell-based; details: Homo sapiens, Bone marrow cell, 48 h, read-out: IC50 (viability)
# How it was run: as §4
# [15] = target: His-CULT and streptactin-CK1α (Homo sapiens, UniProt P48729+Q96SW2); assay: AlphaScreen ternary complex between CRBN and CK1α; assay type: binding; details: compared with lenalidomide
# Sequence of His-CULT and streptactin-CK1α (Q96SW2 318-426 limits assumed): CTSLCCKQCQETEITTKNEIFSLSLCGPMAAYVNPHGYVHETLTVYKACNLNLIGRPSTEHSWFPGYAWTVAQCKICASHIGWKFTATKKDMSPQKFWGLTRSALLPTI
# Sequence of His-CULT and streptactin-CK1α (P48729 whole entry): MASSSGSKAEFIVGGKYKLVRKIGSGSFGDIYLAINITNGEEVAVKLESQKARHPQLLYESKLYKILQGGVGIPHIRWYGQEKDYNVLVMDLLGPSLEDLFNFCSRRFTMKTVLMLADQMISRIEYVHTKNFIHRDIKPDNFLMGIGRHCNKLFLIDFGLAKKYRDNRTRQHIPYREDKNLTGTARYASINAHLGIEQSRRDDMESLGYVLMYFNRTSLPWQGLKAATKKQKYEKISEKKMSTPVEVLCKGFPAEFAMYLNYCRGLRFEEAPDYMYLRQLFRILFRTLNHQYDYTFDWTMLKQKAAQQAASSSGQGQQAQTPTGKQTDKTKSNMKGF
# How it was run: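 CK1α–CRBN ternary complex by AlphaScreen in 1× AlphaScreen buffer (3× stock: 150 mM HEPES pH 7.4, 450 mM NaCl, 0.3% BSA, 0.03% Tween 20). Streptactin-CK1α (600 nM solution) and CULT (500 nM solution) were mixed with a 2-fold serial dilution of test compound in 3% DMSO/buffer, in triplicate, for 1 h at 25 °C. Streptactin acceptor and nickel chelate donor beads were then added for 1 h at 25 °C in the dark before reading.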
# MOLM-13 cells [16] = assay: Flow cytometry for apoptosis and differentiation in MOLM-13 cells; assay type: cell-based, human; details: MOLM-13, 10 nM and 100 nM, 2 days
# How it was run: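 MOLM-13 cells were treated 48 h. For differentiation, cells were stained 20 min in the dark in 2% FBS RPMI for CD13-FITC/CD33-APC or CD14-FITC/CD11b-APC. Mean ± SEM of three experiments; Student's t test.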
# Pharmacokinetics in mice = assay type: in vivo, mouse; details: plasma, ip
# How it was run: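 Single intraperitoneal doses in DMSO: one test compound at 5 or 50 mg/kg in male CD1 mice, another at 223 mg/kg in female Crbn^I391V mice. Plasma was collected at set times and compound levels were measured by HPLC.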
# Solubility in DMSO = assay type: physicochemical
# MLL-AF9 Crbn^I391V cells [17] = assay: Efficacy in Crbn^I391V mice transplanted with MLL-AF9 Crbn^I391V cells; assay type: in vivo, mouse; details: 223 mg/kg weekly, non-irradiated Crbn^I391V mice
# [18] = Toxicity in the hematopoietic system of Crbn^I391V mice; assay type: in vivo, mouse; details: four rounds of 223 mg/kg, weekly
# How it was run: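 Female Crbn^I391V mice aged 8–12 weeks received DMSO or 223 mg/kg test compound once weekly for four rounds. They were sacrificed 4 weeks later. Blood was analysed on a hematology analyser, and stem/progenitor compartments were assessed by flow cytometry.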
# [19] = read-out: IC50 (cell viability)
# Sequence of CK1α (P48729 whole entry): as above
# Sequence of CK1α (Q96SW2 whole entry): as the sequence (Q96SW2 whole entry) above
# Sequence of CK1α (Q16531 whole entry partner): as the sequence (Q16531 whole entry partner) above
structure (smiles),measurement,setting,value
"COc1ccc2cc(CNc3ccc4c(c3)CN(C3CCC(=O)NC3=O)C4=O)ccc2c1 (stereo not shown) [CH2-DEG-35, 3-(5-(((6-methoxynaphthalen-2-yl)methyl)amino)-1-oxoisoindolin-2-yl)piperidine-2,6-dione]",CK1α degradation (Western blot),CK1α,but not CH2-DEG-35 efficiently degraded
"O=C1CCC(N2Cc3cc(NC(=O)c4ccc5ccccc5c4)ccc3C2=O)C(=O)N1 (stereo not shown) [DEG-9, N-(2-(2,6-dioxopiperidin-3-yl)-1-oxoisoindolin-5-yl)-2-naphthamide]",IKZF2 degradation (Western blot),IKZF2,dose-dependent degradation
same,cellular growth inhibition,MOLM-13 cells [1],inhibited cellular growth
"COc1ccc2cc(C(=O)Nc3ccc4c(c3)CN(C3CCC(=O)NC3=O)C4=O)ccc2c1 (stereo not shown) [DEG-35, N-(2-(2,6-dioxopiperidin-3-yl)-1-oxoisoindolin-5-yl)-6-methoxy-2-naphthamide]",CK1α degradation (Western blot),CK1α,efficiently degraded CK1α
same,concentrations depleting CK1α (as low as),"CK1α; MOLM-13, 24 h, Western blot",1 to 10 nM
same,DCmax IKZF2,[2],92%
same,survival,"AML PDX#2; AML PDX#2, DEG-35 vs DMSO",significant prolonged survival
same,IKZF2 degradation (Western blot),IKZF2,efficiently degraded IKZF2
same,activity against IKZF1 (Western blot),IKZF1,limited activity
same,activity against IKZF3 (Western blot),IKZF3,limited activity
same,IC50 values (growth),panel of AML cell lines,single digit nM to low μM
same,body weight,MLL-AF9 Crbn^I391V cells [3]; 50 mg/kg,without overt weight loss
same,leukemia progression,"MLL-AF9 Crbn^I391V cells [3]; 50 mg/kg, vs DMSO",delayed leukemia progression
same,activity against IKZF4 (Western blot),IKZF4,limited activity
same,colony formation,[4],reduced colony formation
same,apoptosis and myeloid differentiation,MLL-AF9 Crbn^I391V cells [5],resulted in apoptosis and myeloid differentiation at nanomolar concentrations
same,Kd,CRBN,473 nM
same,IC50,[6],9.2 nM
same,sensitivity to DEG-35 on co-treatment with cytarabine,[7],more sensitive
same,sensitivity to DEG-35 on co-treatment with midostaurin,[7],more sensitive
same,DCmax IKZF1-GFP,IKZF1(zinc finger 2)-GFP,12%
same,body weight,MOLM-13 cells [8]; 50 mg/kg,without overt weight loss
same,disease burden (spleen and liver weights),MOLM-13 cells [8]; 50 mg/kg,decreased spleen and liver weights
same,survival,MOLM-13 cells [8]; 50 mg/kg,significantly prolonged survival
same,CK1α rank in global proteomics,MOLM-13 cells [9],most significantly downregulated protein
same,LSK derived colonies,[10],not affected
same,IC50,AML PDX cells,5.2 nM
same,IC50,MOLM-13 cells [1]; [19],5 nM
same,IC50,MOLM-13 cells [1]; read-out: IC50 (viability),5.7 nM
same,cellular growth inhibition,MOLM-13 cells [1],inhibited cellular growth
same,reduction of colonies,[11],half
same,degradation of CK1α and IKZF2 in leukemic cells from bone marrow and spleen,"MLL-AF9 Crbn^I391V cells [12]; single dose 50 mg/kg, 24 h and 72 h",efficient degradation of CK1α and IKZF2
same,endogenous GSPT1 degradation (Western blot),GSPT1,limited degradation at nanomolar concentrations
same,DCmax GSPT1-GFP,GSPT1-GFP,24%
same,DCmax CK1α,CK1α-GFP fusion protein,84%
same,IC50,[13],100 nM
same,IC50,[14],15.7 nM
same,ternary complex between CRBN and CK1α,[15],significantly stronger ternary complex
same,apoptosis induction and myeloid differentiation,MOLM-13 cells [16],significant dose-dependent apoptosis induction and myeloid differentiation
same,half-life,"Pharmacokinetics in mice; male, CD1, mouse",2.5 h
"COc1cccc2c1OCC(C(=O)Nc1ccc3c(c1)CN(C1CCC(=O)NC1=O)C3=O)=C2 (stereo not shown) [DEG-77, N-(2-(2,6-dioxopiperidin-3-yl)-1-oxoisoindolin-5-yl)-8-methoxy-2H-chromene-3-carboxamide]",CK1α degradation (Western blot),CK1α,maintained comparable activity
same,survival,AML PDX#2; 223 mg/kg weekly from 4 weeks post-transplant,significant extension of survival
same,engraftment of PDX cells in the bone marrow,"AML PDX#2; after a single injection, >85% prior to treatment",around 40%
same,IKZF2 degradation (Western blot),IKZF2,maintained comparable activity
same,increase in solubility in DMSO compared to DEG-35,Solubility in DMSO,10 fold
same,body weight,MLL-AF9 Crbn^I391V cells [3]; 223 mg/kg weekly,without loss of total body weight
same,survival,"MLL-AF9 Crbn^I391V cells [3]; 223 mg/kg weekly, vehicle 35 days",66 days
same,leukemia progression in secondary transplant,MLL-AF9 Crbn^I391V cells [3]; cells from mice treated in the primary transplant,pronounced delay in leukemia progression
same,survival,MOLM-13 cells [8]; 223 mg/kg weekly,increased survival
same,survival,MLL-AF9 Crbn^I391V cells [17],significant increase in survival
same,WBC counts,[18],modest reduction of WBC counts
same,platelets and RBC counts,[18],remained unchanged
same,stem cell compartment frequency,[18],reduced HSC and MPP1 frequency
same,IC50,MOLM-13 cells [1]; [19],4 nM
same,"degradation of IKZF2, CK1α, GSPT1 in bone marrow and splenic leukemic cells","MLL-AF9 Crbn^I391V cells [12]; one injection 223 mg/kg, 24, 48 and 72 h",degradation of IKZF2 and CK1α but not GSPT1
same,half-life,"Pharmacokinetics in mice; female, Crbn^I391V, mouse, 223 mg/kg",16.9 h
"COc1ccc2cc(C(=O)Nc3ccc4c(c3)CN(C3CCC(=O)N(C)C3=O)C4=O)ccc2c1 (stereo not shown) [Me-DEG-35, 6-methoxy-N-(2-(1-methyl-2,6-dioxopiperidin-3-yl)-1-oxoisoindolin-5-yl)-2-naphthamide]",CK1α degradation (Western blot),CK1α,rescued IKZF2 and CK1α degradation
same,IKZF2 degradation (Western blot),IKZF2,rescued IKZF2 and CK1α degradation
